# Pf Dd2 inh = blocks growth of Plasmodium falciparum Dd2 parasites. P. falciparum Dd2 growth, SYBR Green, 72 h; hits give low values. activity change, % at 10 µM. 94,000 tested, 2.3% active. AID 1159554; in the data active = activity change below about -80%; inconclusive = no clear call, values can overlap the other calls
# IDH1 mut inh = inhibitors of human IDH1 R132H | inhibition, % at 10 µM | IDH1 R132H reductase, diaphorase/resazurin fluorescence, 60 min | O75874 | 70,000 tested, 0.18% active; in the data active = inhibition above about 34%; inconclusive = no clear call, values can overlap the other calls; inactive = below about 11%;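 also: 0% = DMSO and 100% = no enzyme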
# Target sequence (O75874 whole entry R132H): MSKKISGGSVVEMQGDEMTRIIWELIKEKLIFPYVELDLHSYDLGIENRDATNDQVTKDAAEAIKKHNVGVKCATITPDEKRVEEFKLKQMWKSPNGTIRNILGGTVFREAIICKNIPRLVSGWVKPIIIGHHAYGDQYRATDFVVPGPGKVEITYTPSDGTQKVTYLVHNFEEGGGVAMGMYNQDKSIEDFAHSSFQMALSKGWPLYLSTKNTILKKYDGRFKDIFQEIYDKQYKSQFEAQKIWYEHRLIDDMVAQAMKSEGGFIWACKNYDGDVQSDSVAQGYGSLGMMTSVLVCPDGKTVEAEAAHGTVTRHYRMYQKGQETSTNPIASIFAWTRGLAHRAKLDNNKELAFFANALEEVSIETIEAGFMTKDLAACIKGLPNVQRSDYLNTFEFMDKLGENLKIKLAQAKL
# KDM4C inh = KDM4C (human) demethylase inhibition; GST-KDM4C 2-372, H3K9me3 peptide, LANCE TR-FRET; 96,000 tested, 0.15% active; AID 720574; Q9H3R0; inhibition, % at 12.5 µM;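 active = mean replicate inhibition above about 25%, with at least 55% of replicates also reaching it, limit read from the data, passing the limit was not always enough; inconclusive = only one of those two conditions met; inactive = neither condition met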
#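 reagent = H3K9me3 peptide substrate, Fe(II), 2-oxoglutarate | system = GST-tagged GASC-1 (JMJD2C) catalytic fragment, aa 2-372 | amount = enzyme final amount 10 nM | read-out = Fall in 671/618 emission ratio as inhibition | medium = HEPES buffer, pH 7.5, plus ascorbate | schedule = 30 min reaction, 60 min detection, RT | measured by = LANCE TR-FRET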
# T cruzi growth-1 = T. cruzi proliferation inhibition; T. cruzi beta-gal in NIH3T3, GalScreen luminescence, 90 h; inhibition, % at 8.34 µM; 77,000 tested, 5.9% active;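 active = mean inhibition above about 93%, with at least 55% of replicates each passing it, limit read from the data, passing the limit was not always enough; inconclusive = only one of those two conditions holds; inactive = neither condition holds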
# T cruzi growth-2 = inhibitors of T. cruzi proliferation | shares compounds with T cruzi growth-1 | T. cruzi beta-gal in NIH3T3, GalScreen luminescence, 90 h | inhibition, % at 8.35 µM | 5,600 tested, 72% active;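 active = mean replicate inhibition above about 95% and at least 55% of replicates individually reaching it, limit read from the data; inconclusive = only one of the two criteria is met; inactive = neither criterion is met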
# T cruzi growth-3 = blocks T. cruzi growth in NIH3T3 host cells; shares compounds with T cruzi growth-1; T. cruzi beta-gal in NIH3T3, GalScreen luminescence, 90 h; inhibition, % at 2.09 µM; 5,600 tested, 21% active; AID 651740;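 active = mean inhibition above about 95%, with at least 55% of replicates also reaching it, limit read from the data; inconclusive = meets just one of the two conditions; inactive = meets neither condition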;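 also: plate controls were neutral control median for no effect and positive control median for full effect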
# NIH3T3 tox = cytotoxicity in mouse NIH/3T3 fibroblasts; cytotoxicity (signal decrease), % at 8.35 µM; AID 651742; NIH/3T3 viability, CellTiter-Glo ATP luminescence, 90 h; 5,600 tested, 14% active; shares compounds with T cruzi growth-1;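 active = mean signal decrease across replicates above about 35% based on untreated-well scatter, with enough replicates individually passing, limit read from the data; inconclusive = no rule stated though some were filed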;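 also: 0% = median of neutral control wells and 100% = median of positive control wells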
# NIH3T3 tox 2 = NIH/3T3 (mouse) viability loss. 5,600 tested, 56% active. NIH/3T3 viability, CellTiter-Glo ATP luminescence, 90 h. inhibition, % at 24.9 µM. AID 651744. shares compounds with T cruzi growth-1;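 active = mean loss of cell viability signal at or above a set limit, and enough replicates individually reaching it; inconclusive = meets only the mean limit or only the replicate share; inactive = meets neither condition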;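 also: 0% = median of neutral control wells and 100% = median of positive control wells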
# * marks the source's active call; other numbers are inactive results; ? = inconclusive; nt = not tested or not shown. Rows were chosen to be rich in hits. Some 5.8% of all compounds tested hit in one or more screens of this group.
SMILES,Pf Dd2 inh,IDH1 mut inh,KDM4C inh,T cruzi growth-1,T cruzi growth-2,T cruzi growth-3,NIH3T3 tox,NIH3T3 tox 2
Cc1cccc(-c2ccc([C@@H]3[C@@H](CO)N4CCCCN(C(=O)c5ccncc5)C[C@H]34)cc2)c1,0,nt,-1,31,nt,nt,nt,nt
CC(C)=CCC[C@H](C)C/C=N/NC(=O)c1ccc(C(=O)NO)cc1,nt,0,nt,nt,nt,nt,nt,nt
Cc1noc(C)c1NC(=O)Nc1ccc2c(c1)C(=O)N(C)[C@@H]1CC[C@@H](CC(=O)N[C@@H]3CCN(Cc4ccccc4)C3)O[C@@H]1CO2,12,nt,3,10,nt,nt,nt,nt
C[C@@H]1CN([C@H](C)CO)C(=O)CCCn2cc(nn2)CO[C@H]1CN(C)C(=O)c1ccc2ccn(C)c2c1,1,-1,0,?,-1,-6,-15,-17
O=C(Nc1ccccc1)N1CCCCN2[C@H](C1)[C@@H](c1ccc(C#CC3CC3)cc1)[C@@H]2CO,1,nt,0,105*,96*,80,43*,104*
CCC(=O)NC[C@@H]1[C@H](c2ccc(-c3cccc(F)c3)cc2)[C@@H](CO)N1C(=O)CC,1,nt,-1,101*,-41,-73,-35,-30
CC(=O)N(C)C[C@H]1Oc2ncc(C#C[C@H](C)O)cc2C(=O)N([C@H](C)CO)C[C@H]1C,65,-1,2,-1,nt,nt,nt,nt
CCCC#Cc1cnc2c(c1)C(=O)N([C@H](C)CO)C[C@H](C)[C@@H](CN(C)C(=O)c1cnccn1)O2,-6,-4,2,-31,nt,nt,nt,nt
O=C(Nc1ccc2c(c1)[C@@H]1C[C@H](CC(=O)N3CCc4ccccc4C3)O[C@@H](CO)[C@@H]1O2)Nc1ccccc1F,-27,0,-7,nt,nt,nt,nt,nt
C[C@H]1CN([C@@H](C)CO)C(=O)c2cccc(NC(=O)c3ccc(-c4nccs4)cc3)c2O[C@@H]1CN(C)Cc1ccc(-c2ccccc2)cc1,-84*,0,-4,99*,107*,68,-3,-14
CNC(=O)C[C@@H]1CC[C@@H]2[C@@H](COc3ccc(NC(=O)c4cccc(F)c4)cc3C(=O)N2C)O1,-10,nt,1,-26,nt,nt,nt,nt
CN(C)CC(=O)N[C@H]1CC[C@H](CCn2cc(C3CCCCC3)nn2)O[C@H]1CO,1,0,0,nt,nt,nt,nt,nt
C[C@H]1CN([C@@H](C)CO)C(=O)c2cc(Br)cnc2O[C@@H]1CN(C)C(=O)Nc1ccc(C(F)(F)F)cc1,-9,nt,0,102*,108*,59,-10,54*
C[C@@H]1CN([C@H](C)CO)S(=O)(=O)c2ccc(C#CCC3CCCC3)cc2O[C@H]1CN(C)C(=O)c1ccccn1,-62,0,2,48,nt,nt,nt,nt
C[C@@H]1CN([C@H](C)CO)S(=O)(=O)c2ccc(-c3ccncc3)cc2O[C@@H]1CN(C)C(=O)Nc1ccc(F)cc1,8,nt,0,108*,97*,77,11,39*
CC(C)CC#Cc1ccc2c(c1)O[C@H](CN(C)C(=O)c1ccccc1F)[C@@H](C)CN([C@H](C)CO)S2(=O)=O,-82*,4,-1,88*,103*,58,-14,97*
N#C[C@@H]1[C@@H](c2ccccc2)[C@H](CO)N1C(=O)Cc1ccccc1,17,nt,-2,100*,44,5,-22,-9
COc1cccc(C#Cc2ccc3c(c2)O[C@H](CN(C)C(C)=O)[C@@H](C)CN([C@H](C)CO)S3(=O)=O)c1,-71,0,-1,?,105*,38,10,35*
C/C=C/c1ccc2c(c1)O[C@@H](CN(C)C(=O)Nc1ccccc1)[C@@H](C)CN([C@H](C)CO)S2(=O)=O,-16,-4,1,22,nt,nt,nt,nt
